PAX8 reporter = lowers PAX8-driven luciferase in RMG-I cells; RMG-I TPO-luciferase reporter, SteadyGlo, 24 h; inhibition, % at 12.6 µM; hit rate 1.2% among 360,000; AID 652154;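 active = mean replicate inhibition at least 60% with every replicate also reaching 60%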;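 also: luciferase light reporting Pax8 driven TPO promoter activity; plate controls were median of neutral control wells for no effect and mitoxantrone controls for full effect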
EWS-Fli inh = blocks EWS/Fli oncoprotein-driven transcription | A673 NR0B1-luciferase reporter, viability-normalised | inhibition, % at 12.6 µM | hit rate 0.67% among 350,000 | AID 651661;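 active = mean inhibition of at least 50% after viability correction, with every replicate also passing that limit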;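 also: firefly luciferase signal divided by Alamar Blue viability fluorescence both relative to DMSO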
Shn3 inh set2 = Schnurri-3 reporter inhibition in Clone20 osteoblasts | inhibition, % at 12.5 µM | AID 588674 | Clone20 osteoblast Shn3 3'UTR firefly luciferase, 24 h | hit rate 0.52% among 360,000;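 active = mean inhibition of at least 75% with every replicate also reaching 75%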;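 also: 0% = median of neutral control wells and 100% = pilot-screen positive control compound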
FN deposit inh = fibronectin deposition inhibition; AH1F fibroblasts, Alexa488-fibronectin deposition fluorescence, overnight; inhibition, % at 12.6 µM; hit rate 0.086% among 350,000; AID 743247;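 active = mean inhibition across replicates of 30% or more, regardless of how many single replicates reach that level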;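 also: positive control wells lacked labelled fibronectin entirely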
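Assay system: AH1F fibroblasts / Quantity: 10000 cells per well / Medium: DMEM plus 2% serum, read in PBS / Reagent: labelled fibronectin 24 nM / Dosing: single dose, pinned / Times: 1 h cell attachment, overnight exposure to compound and label / Signal: fluorescence, ex 485 nm, em 525 nm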
LMP1 NFkB inh = inhibitors of Epstein-Barr LMP1-induced NF-kappaB reporter; LMP1-induced NF-kappaB luciferase reporter cells, luminescence; inhibition, % at 12.5 µM; hit rate 0.69% among 350,000; in the data active = inhibition above about 41%;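 also: 0% = neutral control wells and 100% = reference inhibitor control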
aSyn 5UTR inh = MLPCN primary screen, SNCA 5' untranslated region | hit rate 0.82% among 300,000 | inhibition, % (tested at 7.5 µM) | alpha-synuclein 5'UTR reporter, inhibitor activity; in the data active = inhibition above about 60%;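 also: H4 neuroglioblastoma cells stably carrying SNCA 5'UTR luciferase fusion; 0% = DMSO wells and 100% = positive control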
* = called active by the depositor; ! = not active in a repeat. Hits are enriched below; roughly 2.1% of the tested compounds scored in any of these assays.

What do the screens show for `O=C1C2C3C=CC(C3)C2C(=O)N1c1ccc(Cc2ccncc2)cc1` (stereo unspecified)?
Shn3 inh set2: 39.8; LMP1 NFkB inh: 3.8; aSyn 5UTR inh: -16.5

What do the screens show for `O=C(Nc1nc2ccccc2[nH]1)c1cccs1`?
PAX8 reporter: -74.7; EWS-Fli inh: -51.1; Shn3 inh set2: -23.9; FN deposit inh: 0.1; LMP1 NFkB inh: -1.3; aSyn 5UTR inh: -91.5

How did CN(c1ccccc1)S(=O)(=O)c1ccc(NC(=O)c2nc(S(C)(=O)=O)ncc2Cl)cc1 do in these assays?
PAX8 reporter: 132.8*; EWS-Fli inh: 57.6*; Shn3 inh set2: 98.5*; FN deposit inh: 15.6; LMP1 NFkB inh: -3.4; aSyn 5UTR inh: 16.3

How did O=C(C[C@@H]1C[C@@H]2c3cc(NC(=O)Cc4ccncc4)ccc3O[C@@H]2[C@H](CO)O1)NCc1ccc(-c2ccccc2)cc1 do in these assays?
PAX8 reporter: 102.1*; EWS-Fli inh: 11.1

How did C[C@@H]1CN([C@H](C)CO)C(=O)c2cc(NC(=O)c3ccccc3)ccc2O[C@@H](C)CCCCO[C@@H]1CN(C)Cc1ccc(C(F)(F)F)cc1 do in these assays?
PAX8 reporter: 91.3*; EWS-Fli inh: 5.6

Results for O=C(Cc1ccc(-n2c(=O)c3sccc3n(CC(=O)Nc3ccccc3)c2=O)cc1)NCc1ccco1 ?
PAX8 reporter: 15.6; EWS-Fli inh: 4.0; Shn3 inh set2: -5.7; FN deposit inh: -7.0; LMP1 NFkB inh: -1.8; aSyn 5UTR inh: 11.1

What do the screens show for `COc1cc2c(c(OC)c1OC)-c1ccc(OC)c(=O)cc1[C@@H](NC(C)=O)CC2`?
PAX8 reporter: 95.8*; EWS-Fli inh: 62.5*; Shn3 inh set2: -0.7; FN deposit inh: -54.3; LMP1 NFkB inh: -1.8; aSyn 5UTR inh: 95.7*

Results for COC(=O)C[C@@H]1CC[C@H]2[C@@H](COc3ccc(NC(=O)Nc4cccc(Cl)c4)cc3C(=O)N2C)O1 ?
PAX8 reporter: 39.3; EWS-Fli inh: 45.3; FN deposit inh: -3.7

Results for C[C@@H]1O[C@@H]1P(=O)(O)O ?
PAX8 reporter: -5.5; EWS-Fli inh: -7.1; Shn3 inh set2: 8.9; FN deposit inh: 2.9; LMP1 NFkB inh: 74.8*

What do the screens show for `CO[C@H]1CN(C)C(=O)c2ccc(NC(=O)C3CCC3)cc2OC[C@H](C)N(Cc2ccncc2)C[C@@H]1C`?
PAX8 reporter: -9.7; EWS-Fli inh: -0.7

What do the screens show for `C[C@H](CO)N1C[C@H](C)[C@H](CN(C)Cc2ccc(C(F)(F)F)cc2)OCCCC[C@H](C)Oc2ccc(NC(=O)CCCN(C)C)cc2C1=O`?
PAX8 reporter: 28.2; EWS-Fli inh: 67.9*

Results for C[C@@H]1CN([C@H](C)CO)C(=O)c2cc(NC(=O)Nc3ccc(F)cc3)ccc2O[C@@H](C)CCCCO[C@H]1CN(C)S(=O)(=O)c1ccccc1 ?
PAX8 reporter: 87.8*; EWS-Fli inh: 16.2

How did O=C(c1ccccc1)c1ccc(Cn2cc(CCCO)nn2)cc1 do in these assays?
PAX8 reporter: 6.3; EWS-Fli inh: 14.0; Shn3 inh set2: 50.5; FN deposit inh: -3.6; LMP1 NFkB inh: 11.1; aSyn 5UTR inh: 14.4

What do the screens show for `NC(CCc1ccccc1)c1csc(NC(=O)Nc2ccccc2Oc2ccccc2)n1` (stereo unspecified)?
PAX8 reporter: 16.4; EWS-Fli inh: 30.7; Shn3 inh set2: 95.9*; FN deposit inh: -12.7

Results for C[C@H]1CN([C@@H](C)CO)C(=O)Cc2cc(NC(=O)CCC(F)(F)F)ccc2O[C@H]1CN(C)Cc1ccc2c(c1)OCO2 ?
PAX8 reporter: 63.2*; EWS-Fli inh: -10.2

How did CC(C)[N+](C)(CCOC(=O)C1c2ccccc2Oc2ccccc21)C(C)C do in these assays?
PAX8 reporter: 5.6; EWS-Fli inh: 3.5; Shn3 inh set2: 15.4; FN deposit inh: 2.7; LMP1 NFkB inh: 80.9*; aSyn 5UTR inh: -5.3

Results for CC(=O)n1cc(N(C(=O)CCl)c2ccc(Cl)cc2)c2ccccc21 ?
Shn3 inh set2: 56.6; aSyn 5UTR inh: 102.8*

What do the screens show for `CC1(C)Cc2c(c(N3CCOCC3)nc3sc4c(NCc5ccccc5)nnnc4c23)CS1`?
Shn3 inh set2: 25.7; LMP1 NFkB inh: -3.5; aSyn 5UTR inh: 68.2*

How did C[C@@H]1CN([C@H](C)CO)C(=O)Cc2cc(NC(=O)Nc3ccc(C(F)(F)F)cc3)ccc2O[C@@H]1CN(C)S(=O)(=O)c1ccc(Cl)cc1 do in these assays?
EWS-Fli inh: -6.6

How did CC(C)CNS(=O)(=O)c1ccc(CCC(=O)O)cc1 do in these assays?
Shn3 inh set2: -13.2; LMP1 NFkB inh: -9.0; aSyn 5UTR inh: 5.6

What do the screens show for `CCCC(=O)Nc1ccc2c(c1)C(=O)N(C)C[C@H](OC)[C@@H](C)CN(Cc1ccc(-c3ccccn3)cc1)[C@H](C)CO2`?
PAX8 reporter: -40.2; EWS-Fli inh: 3.2; FN deposit inh: 10.8

Results for CC1=C([N+](=O)[O-])C(c2ccccc2)C2=C(N1)c1ccccc1C2=O (stereo unspecified) ?
Shn3 inh set2: 14.4; FN deposit inh: -4.8; LMP1 NFkB inh: 13.3; aSyn 5UTR inh: 113.3*

Results for COc1cc(C2c3cc4c(cc3C(OC3OC5COC(c6cccs6)OC5C(O)C3O)C3COC(=O)C23)OCO4)cc(OC)c1O (stereo unspecified) ?
PAX8 reporter: 68.6*; EWS-Fli inh: 59.8*; Shn3 inh set2: 93.6*; FN deposit inh: -7.3; LMP1 NFkB inh: 75.3*; aSyn 5UTR inh: 81.7*

How did Cc1cc(Br)c(OCc2ccc(C(=O)N/N=C/c3ccc[nH]3)cc2)c(Br)c1 do in these assays?
PAX8 reporter: 95.5*; EWS-Fli inh: 58.1*; Shn3 inh set2: 97.1*; FN deposit inh: 0.5; LMP1 NFkB inh: -15.9

What do the screens show for `O=C(N/N=C/C1CC=CCC1)c1ccc(O)cc1O` (stereo unspecified)?
PAX8 reporter: -7.8; Shn3 inh set2: -2.4; FN deposit inh: -0.9; LMP1 NFkB inh: 0.7; aSyn 5UTR inh: 19.4

What do the screens show for `COC(=O)c1cnc(Oc2ccc(NC(=O)NC(=O)c3c(F)cccc3F)cc2)cc1C(F)(F)F`?
PAX8 reporter: 22.3; EWS-Fli inh: -1.6; Shn3 inh set2: -3.2; FN deposit inh: -14.1; LMP1 NFkB inh: -10.0; aSyn 5UTR inh: 14.2

How did CCOc1ccccc1C(=O)Nc1ccsc1C(=O)OC do in these assays?
PAX8 reporter: 16.8; Shn3 inh set2: 3.3; FN deposit inh: 12.9; LMP1 NFkB inh: 13.8; aSyn 5UTR inh: 65.3*

How did COc1ccc(S(=O)(=O)Nc2ccc3c(c2)C(=O)N(C)C[C@@H](OC)[C@H](C)CN(C)[C@H](C)CO3)cc1 do in these assays?
EWS-Fli inh: -5.0; FN deposit inh: -8.8

Results for Cc1ccccc1S(=O)(=O)N1CC[C@@H]2[C@H](CO)Nc3ccc(-c4cccc(F)c4)cc3[C@@H]21 ?
PAX8 reporter: 114.0*; EWS-Fli inh: 5.0; FN deposit inh: -2.8

Assay outcomes deposited in PubChem by Broad Institute.
